The source of these data is ChEMBL document CHEMBL1821678, “Synthesis and bio-activity evaluation of tetraphenyl(phenylamino) methylene bisphosphonates as antioxidant agents and as potent inhibitors of osteoclasts in vitro” (Eur J Med Chem, 2011).

Each structure is given as a SMILES string. Converted amounts (≈) assume the structure as drawn.

In assay [1] the test system is Liver. The assay is described as follows: Antioxidant activity in rat liver cells assessed as inhibition of Fe(2+)-asocrbate complex system-induced lipid peroxidation by TBARS assay. Type of assay: functional, cell-based. The procedure, abridged:
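Lipid peroxidation in rat liver cells induced by Fe2+–ascorbate complex; measured as thiobarbituric acid reacting substances (TBARS). Vitamin C standard; IC50 derived.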

The test system of assay [2] is Osteoclast. Description: In-vitro antibone resorptive activity Sprague-Dawley rat pup long bone osteoclasts assessed as compound concentration causing inhibition of bone resorption after 24 hrs by MTT assay. The assay is classed as functional. The procedure, abridged:
(§1)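 Osteoclasts scraped from long bones of 1–2-day-old Sprague–Dawley rat pups into Hepes-buffered DMEM with 7–10% heat-inactivated FCS; attached 30 min to bovine cortical bone slices, unattached cells rinsed off. Treated at 10, 50, 100 and 250 μM, 37 °C, 5% CO2; harvested at 24, 48, 72 h; MTT viability read at 492 nm, triplicates; inhibitory ratio reported. Alendronate reference.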
Background: Tetrazolium dyes change colour on reduction, which living cells bring about.

Assay [3] relates to Osteoclast. Description: In-vitro antibone resorptive activity Sprague-Dawley rat pup long bone osteoclasts assessed as compound concentration causing inhibition of bone resorption after 48 hrs by MTT assay. The assay is classed as functional. The procedure, abridged:
as §1

In assay [4] the test system is Osteoclast. The assay is described as follows: In-vitro antibone resorptive activity Sprague-Dawley rat pup long bone osteoclasts assessed as compound concentration causing inhibition of bone resorption after 72 hrs by MTT assay. Type of assay: functional. The procedure, abridged: as §1
In assay [5] the test system is Radical scavenging activity. Description: Antioxidant activity assessed as DPPH free radical scavenging activity after 30 mins. Type of assay: functional. The procedure, abridged:
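DPPH (85 μM) added to medium containing a range of test concentrations; incubated 30 min at room temperature; decrease in absorbance read at 518 nm. Ascorbic acid served as reference for maximal decrease. Activity expressed as % inhibition of DPPH absorbance relative to standard; IC50 derived.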

Assay [6] is described as follows: Antioxidant activity assessed as potassium ferricyanide ion reducing power after 20 mins by spectrophotometry. Type of assay: functional. In outline:
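Compounds (50–100 μM) mixed with phosphate buffer (0.2 M, pH 6.6) and 1% potassium ferricyanide, 50 °C for 20 min; 10% TCA added, centrifuged; upper layer diluted with water plus 0.1% ferric chloride; absorbance at 700 nm, higher absorbance = greater reducing power. Vitamin C standard.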

For orientation: IC50 means the midpoint of a concentration-inhibition curve. As to `O=[N+]([O-])c1cc(NC(P(=O)(Oc2ccccc2)Oc2ccccc2)P(=O)(Oc2ccccc2)Oc2ccccc2)ccc1F`, the IC50 came out at 78.5 µg/mL (≈ 124 µM) in assay [1], 30.1 µg/mL (≈ 47.4 µM) in assay [5] and 2.27 µg/mL (≈ 3.58 µM) in assay [6]. The “Concentration causing inhibition of bone resorption” value (shortened to “Concentration causing inhibition”) in assay [2] was determined as 31.2 µM; in assay [3], 19.1 µM. In addition, the inhibitory concentration in assay [4] is 8.1 µM.
In the case of `COc1ccc(NC(P(=O)(Oc2ccccc2)Oc2ccccc2)P(=O)(Oc2ccccc2)Oc2ccccc2)cc1`, the half-maximal inhibitory concentration (IC50) is 89.8 µg/mL (≈ 149 µM) in assay [1], 40.7 µg/mL (≈ 67.7 µM) in assay [5] and 2.73 µg/mL (≈ 4.54 µM) in assay [6]. In addition, the “Concentration causing inhibition” value stood at 138.7 µM in assay [2] and 102.6 µM in assay [3]. Besides, the inhibitory concentration in assay [4] came out at 67.7 µM.
`O=P(Oc1ccccc1)(Oc1ccccc1)C(Nc1ccc(Cl)cc1)P(=O)(Oc1ccccc1)Oc1ccccc1`: the IC50 in assay [1] came out at 87.5 µg/mL (≈ 144 µM); in assay [5] it was 41.5 µg/mL (≈ 68.5 µM); in assay [6], 2.71 µg/mL (≈ 4.47 µM). Further, the “Concentration causing inhibition” value in assay [2] amounted to 191.4 µM; in assay [3] it was 140.3 µM. Further, the inhibitory concentration in assay [4] was 71.8 µM.
As to `O=P(Oc1ccccc1)(Oc1ccccc1)C(Nc1ccc(F)cc1)P(=O)(Oc1ccccc1)Oc1ccccc1`, the IC50 was 86.2 µg/mL (≈ 146 µM) in assay [1], 48.2 µg/mL (≈ 81.8 µM) in assay [5] and 2.86 µg/mL (≈ 4.85 µM) in assay [6]. The “Concentration causing inhibition” value in assay [2] was determined as 126.1 µM; in assay [3], 89.1 µM. Further, the inhibitory concentration in assay [4] is 56.4 µM.
With `O=[N+]([O-])c1cccc(NC(P(=O)(Oc2ccccc2)Oc2ccccc2)P(=O)(Oc2ccccc2)Oc2ccccc2)c1`, the IC50 came to 85.7 µg/mL (≈ 139 µM) in assay [1], 39.6 µg/mL (≈ 64.2 µM) in assay [5] and 2.09 µg/mL (≈ 3.39 µM) in assay [6]. Further, the “Concentration causing inhibition” value in assay [2] was 49.6 µM; in assay [3] it was 28.8 µM. In addition, the inhibitory concentration in assay [4] was 14.6 µM.
In the case of `O=P(Oc1ccccc1)(Oc1ccccc1)C(Nc1ccc(F)c(Cl)c1)P(=O)(Oc1ccccc1)Oc1ccccc1`, the 50% inhibitory concentration (IC50) is 80.6 µg/mL (≈ 129 µM) in assay [1], 32.9 µg/mL (≈ 52.7 µM) in assay [5] and 2.14 µg/mL (≈ 3.43 µM) in assay [6]. Also, the “Concentration causing inhibition” value stood at 32.7 µM in assay [2] and 21.6 µM in assay [3]. Besides, the inhibitory concentration in assay [4] came out at 10.4 µM.
For `Cc1ncc(NC(P(=O)(Oc2ccccc2)Oc2ccccc2)P(=O)(Oc2ccccc2)Oc2ccccc2)s1`, the 50% inhibitory concentration (IC50) in assay [1] came to 75.2 µg/mL (≈ 127 µM); in assay [5] it was 58.4 µg/mL (≈ 98.6 µM); in assay [6], 3.01 µg/mL (≈ 5.08 µM). Further, the “Concentration causing inhibition” value in assay [2] is 88.4 µM; in assay [3], 64.2 µM. For the same molecule, the inhibitory concentration in assay [4] amounted to 48.8 µM.
As for `O=[N+]([O-])c1ncc(NC(P(=O)(Oc2ccccc2)Oc2ccccc2)P(=O)(Oc2ccccc2)Oc2ccccc2)s1`, the IC50 in assay [1] amounted to 97.9 µg/mL (≈ 157 µM); in assay [5], 48.6 µg/mL (≈ 77.9 µM); in assay [6] it was 3.54 µg/mL (≈ 5.68 µM). Also, the figures for the “Concentration causing inhibition” value in assay [2] and in assay [3] were 106.6 µM and 87.7 µM, respectively. Further, the inhibitory concentration in assay [4] came to 51.6 µM.
For `O=P(Oc1ccccc1)(Oc1ccccc1)C(Nc1cccc2ncsc12)P(=O)(Oc1ccccc1)Oc1ccccc1`, the IC50 in assay [1] stood at 84.9 µg/mL (≈ 135 µM); in assay [5], 47.9 µg/mL (≈ 76.2 µM); in assay [6] it was 2.44 µg/mL (≈ 3.88 µM). Moreover, the results for the “Concentration causing inhibition” value in assay [2] and in assay [3] were 125.9 µM and 95.9 µM, respectively. Also, the inhibitory concentration in assay [4] is 54.5 µM.
With `NCCCC(O)(P(=O)(O)O)P(=O)(O)O` [ALENDRONIC ACID], the INH in assay [2] is 52.7 µM; in assay [3] it was 29.6 µM. For the same molecule, in assay [4], the inhibitory concentration amounted to 20.4 µM.
In the case of `O=C1O[C@H]([C@@H](O)CO)C(O)=C1O` [ASCORBIC ACID], the figures for the IC50 in assay [1], in assay [5] and in assay [6] were 75.2 µg/mL (≈ 427 µM), 32.2 µg/mL (≈ 183 µM) and 2.51 µg/mL (≈ 14.3 µM), respectively.
In the case of `O=P(Oc1ccccc1)(Oc1ccccc1)C(Nc1ccccc1)P(=O)(Oc1ccccc1)Oc1ccccc1` [TETRAPHENYL(PHENYLAMINO)METHYLENE DIPHOSPHONATE], the figures for the concentration for half-maximal inhibition (IC50) in assay [1], in assay [5] and in assay [6] were 96 µg/mL (≈ 168 µM), 80.6 µg/mL (≈ 141 µM) and 3.12 µg/mL (≈ 5.46 µM), respectively. The “Concentration causing inhibition” value in assay [2] was found to be 201.6 µM; in assay [3], 168.2 µM. For the same molecule, the inhibitory concentration in assay [4] worked out at 104.4 µM.
